We go through eight compounds from ChEMBL document CHEMBL1153758, “Synthesis and anti-osteoporotic evaluation of certain 3-amino-2-hydroxypropoxyisoflavone derivatives” (Eur J Med Chem, 2009).

The test system of one data set is MADS. The data set can be described thus: Osteogenic effect on human MADS cells assessed as extracellular matrix calcification at 10 uM after 13 days by using alizarin red S dye. The data set is classed as functional, cell-based. The procedure, abridged: (§1)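 Cells were induced in osteo-induction medium (low-glucose DMEM, 10% FBS, 0.1 µM dexamethasone, 10 mM β-glycerophosphate, 100 µM L-ascorbic 2-phosphate) for 7–14 days. Compounds were added at a final 10 µM from 10 mM DMSO stocks (0.1% DMSO), with DMSO-matched controls.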

A short description of data set [1]: Cytotoxicity against human ADSC at 10 uM after 3 days by MTT assay. The conditions noted are these: 72 h. The method in brief:
(§2)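 Compounds came from 10 mM DMSO stocks, diluted fresh in medium to a final 10 µM (0.1% DMSO), with vehicle-matched DMSO controls. After treatment, MTT ([…] in PBS) was added for 4 h. Formazan was then dissolved in DMSO for 0.5 h and read at 570 nm, expressed as % of control.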
(Tetrazolium assays rely on reduction of a dye to a coloured formazan, in cell work by metabolically active cells.)

Data set [2] relates to RAW264.7. The data set can be described thus: Antiosteoporotic activity in mouse RAW264.7 cells assessed as inhibition of RANKL-stimulated osteoclastogenesis by TRAP assay. The data set is classed as functional, cell-based. The conditions noted are these: for EC50: read-out: ED50 (the source's name). The procedure, abridged: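 RAW 264.7 cells were seeded at 10^3 cells per well with 100 ng/mL RANKL and cultured 5 days at 37 °C in 5% CO2, with fresh RANKL-containing medium added on day 3. TRAP activity was read as conversion of 4 mmol/L α-naphthyl phosphate to α-naphthol in the presence of 2 mol/L L-tartrate, by absorbance at 405 nm.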

Data set [3] has as its system adipose-derived stem cells (Homo sapiens). The data set can be described thus: Cytotoxicity against human adipose-derived stem cells assessed as decrease in cell viability. The conditions noted are these: hADSC.
The subject of the next data set is MC3T3-E1. The data set can be described thus: Osteogenic effect on mouse MC3T3-E1 cells assessed as extracellular matrix calcification at 10 uM after 12 days by using alizarin red S dye. The data set is classed as functional, cell-based. The method in brief:
as §1

Data set [4] in a line: Selectivity ratio for osteogenic effect of 3-(3,4-dimethoxyphenyl)-7-(oxiran-2-ylmethoxy)-4H-chromen-4-one on MC3T3-E1 cells to osteogenic effect of ipriflavone on MC3T3-E1 cells. The class given is functional, Mus musculus.
For data set [5], the system named is RAW264.7. The data set can be described thus: Cytotoxicity against mouse RAW264.7 cells at 10 uM after 3 days by MTT assay. The conditions noted are these: raw264.7, 72 h. The data set is classed as cell-based. The method in brief: as §2
Another data set concerns D1. The data set can be described thus: Osteogenic effect on mouse D1 cells assessed as extracellular matrix calcification at 10 uM after 7 days by using alizarin red S dye. The class given is functional, cell-based. The procedure, abridged: as §1
The nature of data set [6]: Cytotoxicity against mouse D1 cells at 10 uM after 3 days by MTT assay. The class given is cell-based. Conditions: d1, 72 h. The method in brief:
as §2

Data set [7] in a line: Selectivity ratio for osteogenic effect of 3-(4-(3-(cyclohexylamino)-2-hydroxypropoxy)phenyl)-7-methoxy-4H-chromen-4-one on MC3T3-E1 cells to osteogenic effect of ipriflavone on MC3T3-E1 cells. The data set is classed as functional, Mus musculus.

Calls of active or inactive are those of the source. No cut-off for these calls is given here.

With `O=C(c1ccc(OCCN2CCCCC2)cc1)c1c(-c2ccc(O)cc2)sc2cc(O)ccc12` [RALOXIFENE], in the data set on MADS, the result was Active. Also, the Activity result in [1] was “Non-toxic”.
A word on the IC50: it is the concentration needed to halve the response being measured. On to `COc1ccc2c(=O)c(-c3ccc(OCC(O)CNC4CC4)cc3)coc2c1` (stereo not given), for which the IC50 in the data set with RAW264.7 [2] is 4.85 µM.
The same measure, in the same setting: the result for `COc1ccc(-c2coc3cc(OCC(O)CNC4CCCCC4)ccc3c2=O)cc1OC` (stereo not given) reads 4.17 µM.
On to `COc1ccc(-c2coc3cc(OCC4CO4)ccc3c2=O)cc1OC` (stereo not given), for which the result with MADS, in the data set on MC3T3-E1 and in the data set with D1 was Active. Moreover, the Activity in [3] was 60%; in the data set on RAW264.7 [5], “Non-toxic”; in data set [6], “Non-toxic”. Also, the Selectivity ratio in data set [4] stood at 10. For the same compound, the IC50 in the data set with RAW264.7 [2] was found to be 0.56 µM. For the same compound, in the data set with RAW264.7 [2], the EC50 amounted to 0.56 µM.
In the case of `O=c1cc(-c2ccccc2)oc2cc(O)c(O)c(O)c12` [BAICALEIN], the IC50 in the data set with RAW264.7 [2] was 13 µM.
`COc1ccc2c(=O)c(-c3ccc(OCC(O)CNC4CCCCC4)cc3)coc2c1` (stereo not given): the outcome in the data set with MADS, in the data set with MC3T3-E1 and with D1 was Active. Besides, the Selectivity ratio in data set [7] was 10. Besides, the Activity entry (in the data set with RAW264.7 [5]; in data set [6]; in [1]) was “Non-toxic” each time. Further, the EC50 with RAW264.7 [2] is 2.28 µM.
Take `CC(C)Oc1ccc2c(=O)c(-c3ccccc3)coc2c1` [IPRIFLAVONE]: the result in the data set with MADS was Active. For the same compound, the Activity result in data set [1] was “Non-toxic”.
As for `COc1ccc2c(=O)c(-c3ccc(OCC4CO4)cc3)coc2c1` (stereo not given), the IC50 in the data set on RAW264.7 [2] came to 6.39 µM.
